We go through five molecules from publication PMC5724766 (Bioorganic & medicinal chemistry, 2016).

One test concerns proteasome. The settings on record: cited from earlier work; for IC50: read-out: IC50, proteasome inhibition.
For test [1], the target named is purified human 20S proteasome, tryptic (β2)-like activity (Homo sapiens, UniProt Q99436). In words: 20S proteasome trypsin-like. Format: biochemical. In a few lines: (§1)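 Purified human 20S proteasome (1 nM) in 50 mM Tris-HCl pH 7.5 with 0.03% SDS and 50 μM fluorogenic substrate at 37 °C: Z-LLE-AMC for caspase-like activity, Z-ARR-AMC for trypsin-like activity. Released aminomethylcoumarin read at ex 380/em 460 nm every minute for 30 min. Maximum fluorescence increase per minute gives the specific activity of each sample.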

For test [2], the target named is purified human 20S proteasome, caspase (β1)-like activity (Homo sapiens, UniProt P28072). The test can be described thus: 20S proteasome caspase-like. Format: biochemical. The gist of the method:
as §1

Each structure is given as a SMILES string.

Usually IC50 stands for the concentration at which inhibition is half-maximal. Take `Nc1ccc(O)c2ncccc12` [5-AHQ, 5-amino-8-hydroxyquinoline]: the IC50 in the test with proteasome is 0.6 to 5 µM.

Take `CCN(CC)CCCC(C)Nc1ccnc2cc(Cl)ccc12` (stereo not drawn) [chloroquine]: in the test on proteasome, the “proteasome inhibitory activity (in words)” value is reported as “millimolar activity”.

Take `Cc1cc(C)c2cc(C3=CCCCC3)c(C)nc2c1` [Compound 7, 3-Cyclohexenyl-2,5,7-trimethylquinoline]: the IC50 in test [1] is above 25 µM.

For `Cc1nc2ccc(N3CCCCC3)cc2cc1C1=CCCCC1` [Compound 25, 3-Cyclohexenyl-2-methyl-6-piperidinylquinoline], in test [1] (purified human 20S proteasome, Suppl. Fig. S6), the “inhibition of tryptic-like activity (in words)” value is given as “not the tryptic-like activity”. This molecule also yielded an IC50 in test [2] of 10.9 µM.

As to `O=C1C(Cl)=C(Nc2ccc(S(=O)(=O)Nc3ccccn3)cc2)C(=O)c2ccccc21` [PI-083], the IC50 with proteasome was around 1 µM.
